Active and inactive are the calls of the source. The calls are words filed in the database; no cut-off is given here.
Tests used:
Ehrlich [1] = experiment: Antitumor activity against mouse EAC allografted in CF1 mouse assessed as host survival at 33 mg/kg/day measured on day 7; format: functional, organism-based
Ehrlich [2] = experiment: Antitumor activity against mouse EAC allografted in CF1 mouse assessed as tumor volume at 33 mg/kg/day measured on day 7; format: functional
P388 [3] = experiment: Antitumor activity against mouse P388 cells allografted in DBA/2 mouse assessed as tumor growth inhibition at 20 mg/kg, ip qd relative to control; format: functional; conditions: route intraperitoneal
P388 [4] = experiment: Antitumor activity against mouse P388 cells allografted in DBA/2 mouse assessed as host survival at 20 mg/kg, ip qd; format: functional; conditions: route intraperitoneal
Summary of the method: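 P388 leukaemia cells were implanted on day 0 in male DBA/2 mice (20 g). Compound was dosed ip at 20 mg/kg/day. T/C survival values were calculated according to the NIH protocol. 5-Fluorouracil served as the internal standard.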

Ehrlich [5] = experiment: Antitumor activity against mouse EAC allografted in CF1 mouse assessed as inhibition of tumor growth at 33 mg/kg/day measured on day 7; format: functional; conditions: 168 h
W256 [6] = experiment: Antitumor activity against rat Walker 256 cells allografted in Sprague-Dawley rat assessed as tumor growth inhibition at 2.5 mg/kg, ip qd relative to control; format: functional; conditions: route intraperitoneal
W256 [7] = experiment: Antitumor activity against rat Walker 256 cells allografted in Sprague-Dawley rat assessed as host survival days at 2.5 mg/kg, ip qd; format: functional; conditions: route intraperitoneal
Summary of the method: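 Walker 256 ascites cells were implanted ip into male Sprague-Dawley rats (75 ± 10 g). Compound in 0.05% Tween-water was given ip at 2.5 mg/kg/day, and the day of death was recorded. T/C was calculated from the mean survival time per group according to the NIH protocol. Melphalan served as the internal standard.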

[8] = Acute toxicity in CF1 mouse; format: organism-based; conditions: in vivo
[9] = Chemical stability of the compound by TLC analysis; format: physicochemical
[10] = Chemical stability of the compound assessed as optical rotation; format: physicochemical

SMILES | Survival (Ehrlich [1]) | Activity (Ehrlich [2]) [mL] | T/C (P388 [3]) | Survival (P388 [4]) [days] | inhibition in vivo at 33 mg/kg/day (Ehrlich [5]) [%] | T/C (W256 [6]) | Survival (W256 [7]) [days] | LD50 [8] [µmol/kg] | Stability [9] | Stability [10]
Sc1ncnc2nc[nH]c12 [MERCAPTOPURINE ANHYDROUS] | Active | 0.7 | 148 | 12 | 99.6 | – | – | – | – | –
O=C(N[C@H](Cc1ccccc1)C(=O)OC(Br)CBr)OCc1ccccc1 (stereo not given in full) | Active | 0 | 92 | 7.5 | 100 | 117 | 8.7 | 310 | – | –
Cc1ccc(S(=O)(=O)N[C@@H](Cc2ccccc2)C(=O)OCC#N)cc1 | – | 0.4 | 112 | 9.1 | 97 | 113 | 8.5 | 730 | Stable | Stable
Cc1ccc(S(=O)(=O)N[C@@H](Cc2ccccc2)C(=O)C(=O)CCl)cc1 | – | 0.01 | – | – | 100 | – | – | 210 | – | –
O=Cc1ccccc1 [BENZALDEHYDE] | Active | 0.8 | – | – | 69 | – | – | – | – | –
Cc1ccc(S(=O)(=O)N[C@@H](Cc2ccccc2)C(=O)O)cc1 | Active | 0.5 | – | – | 84 | – | – | – | – | –
O=C(NC(Cc1ccccc1)C(=O)O)OCc1ccccc1 (racemic) | – | 2.6 | – | – | 52 | – | – | – | – | –
C=COC(=O)[C@@H](N)Cc1ccccc1.Cl | – | 2.2 | – | – | 41 | – | – | – | Stable | Stable
O=C(O)CCCc1ccc(N(CCCl)CCCl)cc1 [CHLORAMBUCIL] | – | – | – | – | – | – | – | 61 | – | –
C=COC(=O)[C@H](Cc1ccccc1)NC(=O)OCc1ccccc1 | Active | 0.1 | 100 | 8.1 | 99.9 | 226 | 18.1 | > 6150 | Stable | Stable
C=COC(=O)[C@@H](Cc1ccccc1)NC(=O)OCc1ccccc1 | Active | 3.6 | – | – | 36 | – | – | 1540 | Stable | Stable
N#CCOC(=O)[C@H](Cc1ccccc1)NC(=O)c1ccccc1 | – | 1.8 | – | – | 47 | – | – | 360 | Stable | Stable
N#CCOC(=O)C(Cc1ccccc1)NC(=O)OCc1ccccc1 (racemic) | Active | 0.4 | – | – | 86 | – | – | 760 | Stable | Stable
N#CCOC(=O)[C@H](Cc1ccccc1)NC(=O)/C=C/c1ccccc1 | Active | 2.8 | – | – | 27 | – | – | – | Stable | Stable
N[C@H](CO)Cc1ccccc1 [L-PHENYLALANINOL] | – | 0.6 | – | – | 92 | – | – | 500 | – | –
O=C(N[C@@H](Cc1ccccc1)C(=O)OC(Cl)CCl)OCc1ccccc1 (stereo not given in full) | Active | 0.8 | – | – | 93 | – | – | 1260 | – | –
N#CCOC(=O)[C@H](Cc1ccccc1)NC(=O)[C@H](Cc1ccccc1)NC(=O)OCc1ccccc1 | Active | 1.5 | – | – | 52 | – | – | – | Stable | Stable
C=CCOC(=O)[C@H](Cc1ccccc1)NC(=O)OCc1ccccc1 | Active | 2.6 | – | – | 24 | – | – | – | Stable | Stable
C=COC(=O)C(Cc1ccccc1)NC(=O)OCc1ccccc1 (racemic) | Active | 1.3 | – | – | 58 | – | – | 1540 | Stable | Stable
O=C(N[C@@H](Cc1ccccc1)C(=O)O)OCc1ccccc1 | Active | 0.6 | – | – | 75 | – | – | 840 | – | –

SMILES | Survival (Ehrlich [1]) | Activity (Ehrlich [2]) [mL] | T/C (P388 [3]) | Survival (P388 [4]) [days] | inhibition in vivo at 33 mg/kg/day (Ehrlich [5]) [%] | T/C (W256 [6]) | Survival (W256 [7]) [days] | LD50 [8] [µmol/kg] | Stability [9] | Stability [10]
CC(=O)N[C@@H](Cc1ccccc1)C(=O)OCC#N | Active | 3.9 | – | – | 16 | – | – | – | Stable | Stable
C=COC[C@H](Cc1ccccc1)NC(=O)OCc1ccccc1 | – | 1.4 | – | – | 47 | – | – | – | Stable | Stable
C#CCOC(=O)[C@H](Cc1ccccc1)NC(=O)OCc1ccccc1 | – | 3.3 | – | – | 54 | – | – | – | – | –
C=COC(=O)[C@H](Cc1ccccc1)NC(=O)c1ccccc1 | Active | 2.1 | – | – | 56.8 | – | – | – | Stable | Stable
O=C(N[C@@H](Cc1ccccc1)C(=O)N[C@@H](Cc1ccccc1)C(=O)OC(Br)CBr)OCc1ccccc1 (stereo not given in full) | Active | 0.2 | – | – | 92 | – | – | 780 | – | –
CCOC(=O)[C@H](Cc1ccccc1)NC(=O)/C=C/c1ccccc1 | Active | 5 | – | – | 0 | – | – | – | – | –
O=C(N[C@H](Cc1ccccc1)C(=O)O)OCc1ccccc1 | Active | 4.3 | – | – | 0 | – | – | – | – | –
Cl.N#CCOC(=O)[C@@H](N)Cc1ccccc1 | – | 2.5 | – | – | 9 | – | – | – | Stable | Stable
CCOC(=O)[C@H](Cc1ccccc1)NC(=O)OCc1ccccc1 | Active | 1.5 | – | – | 57 | – | – | 1530 | – | –
O=C(N[C@@H](Cc1ccccc1)C(=O)O)c1ccccc1 | Active | 1.3 | – | – | 73 | – | – | – | – | –
O=C(N[C@H](CO)Cc1ccccc1)OCc1ccccc1 | Active | 1.3 | – | – | 55 | – | – | – | – | –
N[C@@H](Cc1ccc(N(CCCl)CCCl)cc1)C(=O)O [MELPHALAN] | Active | 0.1 | – | – | 99 | 305 | 23 | – | – | –
O=C(/C=C/c1ccccc1)N[C@@H](Cc1ccccc1)C(=O)O | Active | 2.1 | – | – | 58 | – | – | 740 | – | –
N#CCOC(=O)[C@@H](Cc1ccccc1)NC(=O)OCc1ccccc1 | – | 1 | – | – | 72 | – | – | 80 | Stable | Stable
C=COC(=O)[C@H](Cc1ccccc1)NS(=O)(=O)c1ccc(C)cc1 | – | 3.8 | – | – | 56.8 | – | – | – | Stable | Stable
C=COC(=O)[C@H](Cc1ccccc1)NC(=O)[C@H](Cc1ccccc1)NC(=O)OCc1ccccc1 | – | 2.1 | – | – | 43 | – | – | – | Stable | Stable
C=CCOC(=O)C(Cc1ccccc1)NC(=O)OCc1ccccc1 (racemic) | Active | 0.6 | – | – | 71 | – | – | – | Stable | Stable
N#CCOC(=O)[C@H](Cc1ccccc1)NC(=O)OCc1ccccc1 | Active | 0.2 | 82 | 6.6 | 99.9 | 113 | 8.5 | 440 | Stable | Stable
O=C(N[C@@H](Cc1ccccc1)C(=O)OC(Br)CBr)OCc1ccccc1 (stereo not given in full) | Active | 0 | 83 | 6.7 | 100 | 305 | 23 | 150 | – | –
C#CCN[C@@H](Cc1ccccc1)C(=O)OCC | Active | 3.7 | – | – | 16 | – | – | – | – | –

From ChEMBL document CHEMBL3272299, “Antineoplastic agents. 1. N-Protected vinyl, 1,2-dihaloethyl, and cyanomethyl esters of phenylalanine” (J Med Chem, 1977)
